Values joined by “and” are separate entries in the source; they are usually repeats but may differ in a detail not shown here. Equal values may be shown once.
Experiments:
[1] = Systemic blood pressure; assay type: in vivo, Sprague–Dawley rats; details: rats
How it was run: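 Oral dosing after IA induction, vehicle 0.5% methylcellulose. Blood pressure measured in conscious rats by tail-cuff, without anaesthesia. Systolic, mean and diastolic values each taken as the mean of at least three measurements.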

[2] = tested on: intracranial aneurysm (IA); assay: Rat IA model, histological analysis of induced IAs; assay type: in vivo, Sprague–Dawley rats; details: for growth (size) of induced IAs: KRP‐203 0.01 and BAF312 0.3 mg·kg^−1 daily
How it was run: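 IA induced at the right ACA-OA bifurcation, contralateral to carotid ligation. Rats randomized and given test compound p.o. (suspended in 0.5% methylcellulose) throughout. Specimens prepared at 12 weeks; 5 μm sections immunostained. Aneurysm size and infiltrating macrophage number assessed.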

[3] = tested on: lymphocytes / monocytes in peripheral blood; assay: Peripheral blood lymphocyte and monocyte count in rat IA model; assay type: in vivo, Sprague–Dawley rats; details: rats
How it was run: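 Oral dosing after IA induction. Agonist suspended in 0.5% methylcellulose; antagonist suspended in 5% arabic gum and given twice daily. Peripheral lymphocyte and monocyte counts taken after the dosing period (4 weeks for the antagonist).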

[4] = tested on: HCtAEC monolayer; assay: Permeability assay; assay type: cell-based, human; details: for effect on the ASP4058‐mediated inhibition of endothelial permeability: ASP4058 100 nM, TASP0277308 pretreated 1 h, EHop‐016 30 min
How it was run: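 HCtAECs (10^5 per well) grown overnight on collagen-coated Transwell inserts (0.4 μm pore) in growth medium, then overnight in serum-free defined medium. Compound or vehicle (0.1% DMSO) added to both compartments for 1 h. 250 μg·mL−1 FITC-dextran (2000 kDa) then added to the upper compartment; diffusion into the lower compartment read after 1 h (ex 490/em 520 nm). Antagonist pretreatment 1 h or Rac inhibitor 30 min, before 100 nM agonist. Duplicates, 37°C.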

[5] = rats, oral, 14 days at 0.1 mg·kg^−1; ref Yamamoto et al., 2014; cited from earlier work
[6] = tested on: THP‐1 cells across HCtAEC monolayer; assay: Trans‐endothelial migration assay; assay type: cell-based, human; details: MCP‐1 100 ng·mL^−1, 3 h
How it was run: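 HCtAECs (10^5 per well) grown overnight on Transwell inserts (5.0 μm pore) in growth medium. Compound in serum-free defined medium, or vehicle (0.1% DMSO), added to both compartments. At the same time, THP-1 cells (5 × 10^5) added above and MCP-1 (100 ng·mL−1) below. After 3 h at 37°C, migrated cells quantified by ATP luminescence. Antagonist co-added with 100 nM agonist; duplicates.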

[7] = tested on: IA walls at ACA‐OA bifurcation; assay: In vivo vascular permeability assay; design: species or system Sprague–Dawley rats; details: day 7, BAPN
How it was run: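 Rats after IA induction, with 3-aminopropionitrile to facilitate formation, dosed p.o. once daily from just after surgery; vehicle 0.5% methylcellulose. On day 7, under deep anaesthesia, Evans blue (45 mg·kg−1) injected intra-arterially via the right common carotid (proximal side clamped), then 4% paraformaldehyde perfusion. Age-matched Sprague–Dawley rats served as controls. Frozen sections imaged confocally (ex 620/em 680 nm); stained area thresholded, particles >4 pixel square counted.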

[8] = tested on: THP‐1 cells; assay: Chemotaxis assay; assay type: cell-based, human; details: 100 nM ASP4058, MCP‐1 10 ng·mL^−1, 3 h
How it was run: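 Migrated-cell Transwell assay (5.0 μm pore) without an endothelial layer. Test compound diluted in RPMI 1640 with 0.1% fatty-acid-free BSA; compound or vehicle (0.1% DMSO) added to both compartments. THP-1 cells (5 × 10^5 per well) added to the upper and MCP-1 (10 ng·mL−1) to the lower compartment simultaneously. After 3 h at 37°C, migrated cells quantified by ATP-based luminescence; duplicates.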

[9] = tested on: intracranial aneurysm (IA); assay: Non‐human primate model of IAs; assay type: in vivo; details: Macaca fascicularis, 0.1 mg·kg^−1 once daily, 52 weeks, n = 3
How it was run: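 Female Macaca fascicularis (11 years old, 3.4 kg average), held under a 12 h light–dark cycle. IAs induced by two-step surgery at a 2 week interval. Test compound given once daily. At 52 weeks, five intracranial bifurcation sites per animal examined for IA formation, scored as breakage of the lamina elastica.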

[10] = molecular target: S1P1 receptors expressed on HCtAEC (Homo sapiens, UniProt P21453); assay: S1P1 receptor internalization assay; assay type: cell-based; details: mean ± SEM, n = 5
Sequence of S1P1 receptors expressed on HCtAEC (P21453 whole entry): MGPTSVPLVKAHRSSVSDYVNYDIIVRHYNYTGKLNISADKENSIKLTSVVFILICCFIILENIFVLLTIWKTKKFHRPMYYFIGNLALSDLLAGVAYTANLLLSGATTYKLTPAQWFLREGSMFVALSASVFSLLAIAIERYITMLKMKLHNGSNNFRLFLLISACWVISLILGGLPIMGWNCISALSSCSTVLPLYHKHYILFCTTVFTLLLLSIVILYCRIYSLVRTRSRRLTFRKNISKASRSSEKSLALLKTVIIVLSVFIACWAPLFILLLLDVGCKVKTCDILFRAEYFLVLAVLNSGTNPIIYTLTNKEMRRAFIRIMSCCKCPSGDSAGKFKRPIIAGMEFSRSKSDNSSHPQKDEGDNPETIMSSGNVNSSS
How it was run: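 HCtAECs (10^5 per well) seeded overnight, then exposed for 1 h at 37°C to test compound diluted in serum-free defined medium. Cells washed in ice-cold PBS and detached with Accutase. Staining with mouse anti-S1P1 (30 min on ice), then PE anti-mouse IgG; IgG2b isotype control; dead cells excluded by 7-AAD or SYTOX Blue. Isotype-subtracted geoMFI normalized to vehicle, expressed as % of control.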

[11] = tested on: hS1P1; details: S1P2, S1P3, S1P4 versus S1P1/S1P5; ref Yamamoto et al., 2014; cited from earlier work
[12] = molecular target: S1P1 receptors in HCtAECs (Homo sapiens, UniProt P21453); assay: cAMP assay; assay type: cell-based
Sequence of S1P1 receptors in HCtAECs (P21453 whole entry): as above
How it was run: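 HCtAECs seeded at 2 × 10^4 per well and kept overnight. Test compound diluted in HBSS (pH 7.2) containing 5 mM HEPES (pH 7.5), 0.1% fatty-acid-free BSA and 0.5 mM IBMX. Cells stimulated with 1 μM forskolin plus compound for 20 min at 37°C. Lysis in HEPES/CaCl2/Triton X-100 buffer; cAMP measured with a LANCE cAMP kit. Duplicates.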

[13] = Plasma concentration of ASP4058 in rat aneurysm model; assay type: in vivo, rats
How it was run: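 Rats dosed orally at 0.01 mg·kg−1 for 12 weeks. Plasma collected just before and 1, 2, 4, 8 and 24 h after the last dose. Plasma separated by centrifugation and stored at −20°C or lower. Samples prepared by protein precipitation and quantified by HPLC–tandem mass spectrometry.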

[14] = KRP‐203 0.01 or BAF312 0.3 mg·kg^−1, 4 weeks after IA induction
[15] = TASP0277308 100 or 300 mg·kg^−1 p.o. twice daily, 4 weeks
[16] = rats, TASP0277308 100 or 300 mg·kg^−1 p.o. twice daily, 4 weeks, BAPN
[17] = p.o., 12 weeks after IA induction

CCCCCCCCc1ccc(CCC(N)(CO)CO)cc1.Cl [fingolimod, 2‐amino‐2‐[2‐(4‐octylphenyl)ethyl]propane‐1,3‐diol hydrochloride, reference compound]
systemic blood pressure ([1]; fingolimod for 4 weeks after IA induction): without influencing | size of IAs induced ([2]; rats, fingolimod daily during whole period, 4 weeks, BAPN): significantly exacerbated the IA size

CCc1cc(/C(C)=N/OCc2ccc(C3CCCCC3)c(C(F)(F)F)c2)ccc1CN1CC(C(=O)O)C1 [BAF312, 1‐{4‐[(1E)‐N‐{[4‐cyclohexyl‐3‐(trifluoomethyl)benzyl]oxy}ethanimidoyl]‐2‐ethylbenzyl}azetidine‐3‐carboxylic acid, reference compound]
systemic blood pressure [1, 14]: without influencing | growth (size) of induced IAs ([2]; rats, 4 weeks, BAPN): significantly suppressed the growth

CCn1c(Oc2cccc(N3CCN(C)CC3)c2)nnc1[C@@H](C)NS(=O)(=O)c1ccc(Cl)c(Cl)c1 [TASP0277308, 3,4‐dichloro‐N‐[(1R)‐1‐{4‐ethyl‐5‐[3‐(4‐methylpiperazin‐1‐yl)phenoxy]‐4H‐1,2,4‐triazol‐3‐yl}ethyl]benzenesulfonamide, reference compound]
peripheral lymphocyte count [3, 15]: potently decreased | peripheral monocyte count [3, 15]: without influencing | systemic blood pressure [1, 15]: without influencing | macrophage infiltration in IA lesions [2, 16]: did not suppress | size of the IA [2, 16]: did not suppress either the macrophage infiltration in IA lesions or reduce the size | effect on the ASP4058‐mediated inhibition of endothelial permeability [4]: reversed

Cl.NC(CO)(CO)CCc1ccc(Sc2cccc(OCc3ccccc3)c2)cc1Cl [KRP‐203, 2‐amino‐2‐[2‐(4‐{[3‐(benzyloxy)phenyl]sulfanyl}‐2‐chlorophenyl)ethyl]propane‐1,3‐diol hydrochloride, reference compound]
systemic blood pressure [1, 14]: without influencing | growth (size) of induced IAs ([2]; rats, 4 weeks, BAPN): significantly suppressed the growth

C[C@H](Oc1ccc(-c2nc(-c3ccc4[nH]cnc4c3)no2)cc1C(F)(F)F)C(F)(F)F.Cl [ASP4058, 5‐{5‐[3‐(trifluoromethyl)‐4‐{[(2S)‐1,1,1‐trifluoropropan‐2‐yl]oxy}phenyl]‐1,2,4‐oxadiazol‐3‐yl}‐1H–benzimidazole hydrochloride]
peripheral lymphocyte number ([3]; ASP4058 0.01 mg·kg^−1 p.o., 12 weeks): did not decrease | monocyte count in peripheral blood ([3]; ASP4058 p.o., 12 weeks after IA induction): without significantly influencing | dose at which the decrease in lymphocyte count reached a plateau [3, 17]: 0.1 mg/kg | dose suppressing the lymphocyte number in peripheral blood [3, 17]: higher than 0.03 mg·kg^−1 | plasma concentration at the maximum [5]: 16.4 ± 0.463 ng/mL | plasma concentration at the maximum (equivalent) [5]: 37.1 ± 1.05 nM | blood pressure ([1]; ASP4058 0.1 mg·kg^−1 started 1 week after induction, measured at 7 weeks): without affecting the blood pressure | systemic blood pressure ([1]; ASP4058 p.o. for 12 weeks after IA induction): without significantly influencing | MCP‐1‐induced trans‐endothelial migration of THP‐1 cells [6]: concentration‐dependently inhibited | IA development measured by the size of the IA induced ([2]; rat model, p.o. during entire period of IA induction, 12 weeks): dose‐dependently suppressed IA development | incidence of IAs ([2]; rat model, p.o. during whole period, 12 weeks): did not affect the incidence | dose at which the suppressive effect on the size of the IA was observed ([2]; rat model, p.o., 12 weeks): 0.01 mg/kg | macrophage infiltration in the lesion ([2]; rat model, p.o., 12 weeks after induction): inhibited the macrophage infiltration | expression of MCP‐1 in the IA lesion ([2]; rats, ASP4058 0.03 mg·kg^−1, immunostaining): almost completely suppressed | IA‐associated degenerative change of the media (thinning of smooth muscle layer) ([2]; rats, ASP4058 0.03 mg·kg^−1, α‐SMA staining, 12 weeks): ameliorated the IA‐associated degenerative change of the media | enlargement of pre‐existing aneurysm ([2]; rats, ASP4058 0.1 mg·kg^−1 once daily started 1 week after IA induction, examined at 7 weeks, BAPN): significantly inhibited the enlargement | Evans blue leakage (stained area) at the ACA‐OA bifurcation after IA induction ([7]; rats, 0.1 mg·kg^−1 p.o. once daily): almost complete suppression | Evans blue leakage (stained area) at the ACA‐OA bifurcation after IA induction ([7]; rats, 0.01, 0.1 mg·kg^−1 p.o. once daily): dose‐dependently ameliorated | MCP‐1‐dependent migration (chemotaxis) of THP‐1 cells without HCtAEC monolayer [8]: failed to inhibit | leakage of FITC‐dextran (2000 kDa) across the endothelial monolayer ([4]; 10 nM ASP4058, 1 h treatment, 1 h diffusion, concentration‐dependent): statistically significant inhibition | IA formation compared with the vehicle‐treated group [9]: tended to be suppressed | S1P1 receptor expression level on HCtAECs (surface, δ geoMFI) ([10]; 100 nM ASP4058, 1 h): 86 ± 14 % of control | S1P1 receptor expression level on HCtAECs (surface, δ geoMFI) ([10]; 1000 nM ASP4058, 1 h): 23 ± 4.3 % of control | potency for other S1P receptor subtypes relative to S1P1 and S1P5 (times less) [11]: at least 100 times | IC50 [12]: 2.1 nM | Plasma concentration, 4 h ([13]; 0.01 mg·kg^−1, 12 weeks, 4 h after last administration, mean ± SEM, n = 3): 8.8 ± 1.6 nM | Plasma concentration, 24 h ([13]; 0.01 mg·kg^−1, 12 weeks, 24 h after last administration, mean ± SEM, n = 3): 4.5 ± 0.6 nM | Plasma concentration, Pre ([13]; 0.01 mg·kg^−1, 12 weeks, just before last administration, mean ± SEM, n = 3): 5.4 nM and 5.4 ± 0.7 nM | concentration at 1 h ([13]; plasma, oral, 0.01 mg·kg^−1): 6.3 ± 0.9 nM | concentration at 2 h ([13]; plasma, oral, 0.01 mg·kg^−1): 4.9 ± 1.6 nM | concentration at 4 h ([13]; plasma, oral, 0.01 mg·kg^−1): 8.8 nM | concentration at 8 h ([13]; plasma, oral, 0.01 mg·kg^−1): 7.9 ± 1.4 nM | concentration at 24 h ([13]; plasma, oral, 0.01 mg·kg^−1): 4.5 nM

CCn1c2ccccc2c2cc(Nc3ccnc(NCCCN4CCOCC4)n3)ccc21 [EHop‐016]
effect on the ASP4058‐mediated inhibition of endothelial permeability [4]: ameliorated the effect of ASP4058 on permeability

Source: publication PMC5466536 (British Journal of Pharmacology, 2017)
